This note sets out measurements from ChEMBL document CHEMBL3392991, “Structure-based design of bacterial nitric oxide synthase inhibitors” (J Med Chem, 2015).

Calls of active or inactive are those of the source. The rule behind the calls is not given here.

In assay [1] the test system is Bacillus subtilis. The assay can be described thus: Displacement of imidazole from Bacillus subtilis NOS.
The subject of assay [2] is Bacillus subtilis. Put plainly: Displacement of imidazole from Bacillus subtilis NOS in presence of 50 uM H4B.
The subject of assay [3] is Bacillus subtilis. Put plainly: Inhibition of NADPH-dependent Bacillus subtilis NOS using bBiDomain and Escherichia coli flavodoxin reductase YumC assessed as nitrite level up to 800 uM by Griess reaction. In outline: (§1)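 bBiDomain with the flavodoxin reductase YumC, NADPH-driven, 50 μM H4B included. Inhibitor tested over a range of concentrations. Nitrite measured at a single time point.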

The subject of assay [4] is Bacillus subtilis. The assay can be described thus: Inhibition of NADPH-dependent Bacillus subtilis NOS using bBiDomain and Escherichia coli flavodoxin reductase YumC assessed as nitrite level at 300 uM by Griess reaction. The arrangement: Activity: scale not given: the % may be the effect or the level left. Summed up: as §1
In general terms: The Griess reaction detects nitrite, a stable product of nitric oxide.

The subject of assay [5] is Bacillus subtilis. The assay can be described thus: Antibacterial activity against delta nos Bacillus subtilis assessed as bacterial growth up to 800 uM measured after overnight incubation relative to control. In kind it is functional. The note with it: in the assay text read “at 500 uM” for “up to 800 uM”. In outline: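 WT (ATCC 23857) and Δnos strains grown to OD600 ≈ 1.0, diluted to OD600 0.6 in LB, then mixed with M9 minimal media with or without NOS inhibitor (final 500 μM) and/or acriflavine (final 800 μM). 30 min at 30 °C, serially diluted, plated on LB agar + 0.5% glucose, overnight at 37 °C. CFU counted; percent survival relative to untreated cells.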

The next assay has as its target Nitric oxide synthase 1 (Rattus norvegicus, UniProt P29476). The assay can be described thus: Inhibition of rat nNOS.
The target of assay [6] is T1, Nitric oxide synthase, inducible (Mus musculus, UniProt P29477).
T1 sequence (P29477 whole entry): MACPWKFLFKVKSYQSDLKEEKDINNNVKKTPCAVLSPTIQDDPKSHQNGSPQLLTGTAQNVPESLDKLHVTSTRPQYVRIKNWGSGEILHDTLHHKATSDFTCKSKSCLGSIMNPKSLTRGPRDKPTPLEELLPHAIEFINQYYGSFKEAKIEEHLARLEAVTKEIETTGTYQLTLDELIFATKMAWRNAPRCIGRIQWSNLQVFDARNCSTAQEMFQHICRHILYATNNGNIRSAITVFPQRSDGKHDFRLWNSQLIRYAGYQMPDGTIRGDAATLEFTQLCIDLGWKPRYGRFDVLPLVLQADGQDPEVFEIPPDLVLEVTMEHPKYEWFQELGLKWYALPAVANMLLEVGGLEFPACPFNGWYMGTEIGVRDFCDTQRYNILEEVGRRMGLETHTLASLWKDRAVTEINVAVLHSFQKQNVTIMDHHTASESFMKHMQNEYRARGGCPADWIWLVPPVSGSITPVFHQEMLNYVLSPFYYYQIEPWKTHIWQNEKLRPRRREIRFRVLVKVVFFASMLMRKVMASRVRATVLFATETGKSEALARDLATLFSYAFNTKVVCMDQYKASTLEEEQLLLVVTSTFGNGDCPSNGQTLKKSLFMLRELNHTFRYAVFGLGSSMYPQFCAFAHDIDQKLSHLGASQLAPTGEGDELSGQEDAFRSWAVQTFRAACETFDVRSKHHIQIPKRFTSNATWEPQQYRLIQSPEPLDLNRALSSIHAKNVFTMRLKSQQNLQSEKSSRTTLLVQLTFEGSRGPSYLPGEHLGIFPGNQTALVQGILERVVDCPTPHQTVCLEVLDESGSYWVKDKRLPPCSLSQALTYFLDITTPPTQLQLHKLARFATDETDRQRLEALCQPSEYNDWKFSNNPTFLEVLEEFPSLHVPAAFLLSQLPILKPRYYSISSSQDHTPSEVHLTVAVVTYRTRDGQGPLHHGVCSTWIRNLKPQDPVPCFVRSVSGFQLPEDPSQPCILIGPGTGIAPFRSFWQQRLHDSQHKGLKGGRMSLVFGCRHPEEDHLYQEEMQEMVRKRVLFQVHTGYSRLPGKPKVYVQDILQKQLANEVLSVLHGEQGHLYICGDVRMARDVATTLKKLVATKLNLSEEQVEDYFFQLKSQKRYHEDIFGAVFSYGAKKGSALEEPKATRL
Put plainly: Inhibition of mouse iNOS.

The target of the next assay is T2, Nitric oxide synthase 3 (Bos taurus, UniProt P29473).
T2 sequence (P29473 whole entry): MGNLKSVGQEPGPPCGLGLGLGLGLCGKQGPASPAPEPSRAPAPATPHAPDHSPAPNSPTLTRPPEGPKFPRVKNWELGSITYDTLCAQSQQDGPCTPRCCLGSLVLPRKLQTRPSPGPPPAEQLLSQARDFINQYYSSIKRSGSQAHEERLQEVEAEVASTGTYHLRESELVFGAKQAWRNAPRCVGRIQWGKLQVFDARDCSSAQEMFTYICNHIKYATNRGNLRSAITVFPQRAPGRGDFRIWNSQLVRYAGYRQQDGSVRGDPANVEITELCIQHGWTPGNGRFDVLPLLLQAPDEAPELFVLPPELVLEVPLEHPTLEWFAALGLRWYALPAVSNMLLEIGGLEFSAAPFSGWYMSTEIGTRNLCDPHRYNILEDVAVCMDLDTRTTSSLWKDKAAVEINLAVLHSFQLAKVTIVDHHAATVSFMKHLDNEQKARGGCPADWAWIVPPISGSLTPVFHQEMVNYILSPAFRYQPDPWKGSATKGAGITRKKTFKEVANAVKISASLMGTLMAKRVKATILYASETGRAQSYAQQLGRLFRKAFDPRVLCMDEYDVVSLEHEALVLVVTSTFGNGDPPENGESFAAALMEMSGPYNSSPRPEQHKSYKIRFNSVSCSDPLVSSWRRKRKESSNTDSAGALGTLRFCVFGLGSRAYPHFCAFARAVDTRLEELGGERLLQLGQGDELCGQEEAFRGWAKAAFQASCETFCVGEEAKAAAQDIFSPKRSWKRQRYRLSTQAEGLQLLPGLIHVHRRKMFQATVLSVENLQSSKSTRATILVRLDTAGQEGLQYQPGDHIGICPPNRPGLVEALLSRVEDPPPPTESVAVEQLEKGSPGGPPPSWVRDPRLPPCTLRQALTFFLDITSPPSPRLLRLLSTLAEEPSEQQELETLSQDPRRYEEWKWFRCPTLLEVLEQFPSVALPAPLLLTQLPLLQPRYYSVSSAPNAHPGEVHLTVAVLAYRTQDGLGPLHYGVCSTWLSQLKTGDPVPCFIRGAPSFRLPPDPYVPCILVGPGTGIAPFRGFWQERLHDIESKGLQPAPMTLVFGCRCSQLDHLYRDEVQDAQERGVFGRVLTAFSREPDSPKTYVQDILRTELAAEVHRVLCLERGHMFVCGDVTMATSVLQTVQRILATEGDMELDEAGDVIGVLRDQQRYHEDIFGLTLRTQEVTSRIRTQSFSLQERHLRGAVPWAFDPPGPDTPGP
The assay can be described thus: Inhibition of bovine eNOS.

Chain of Nitric oxide synthase 1 (P29476 whole entry): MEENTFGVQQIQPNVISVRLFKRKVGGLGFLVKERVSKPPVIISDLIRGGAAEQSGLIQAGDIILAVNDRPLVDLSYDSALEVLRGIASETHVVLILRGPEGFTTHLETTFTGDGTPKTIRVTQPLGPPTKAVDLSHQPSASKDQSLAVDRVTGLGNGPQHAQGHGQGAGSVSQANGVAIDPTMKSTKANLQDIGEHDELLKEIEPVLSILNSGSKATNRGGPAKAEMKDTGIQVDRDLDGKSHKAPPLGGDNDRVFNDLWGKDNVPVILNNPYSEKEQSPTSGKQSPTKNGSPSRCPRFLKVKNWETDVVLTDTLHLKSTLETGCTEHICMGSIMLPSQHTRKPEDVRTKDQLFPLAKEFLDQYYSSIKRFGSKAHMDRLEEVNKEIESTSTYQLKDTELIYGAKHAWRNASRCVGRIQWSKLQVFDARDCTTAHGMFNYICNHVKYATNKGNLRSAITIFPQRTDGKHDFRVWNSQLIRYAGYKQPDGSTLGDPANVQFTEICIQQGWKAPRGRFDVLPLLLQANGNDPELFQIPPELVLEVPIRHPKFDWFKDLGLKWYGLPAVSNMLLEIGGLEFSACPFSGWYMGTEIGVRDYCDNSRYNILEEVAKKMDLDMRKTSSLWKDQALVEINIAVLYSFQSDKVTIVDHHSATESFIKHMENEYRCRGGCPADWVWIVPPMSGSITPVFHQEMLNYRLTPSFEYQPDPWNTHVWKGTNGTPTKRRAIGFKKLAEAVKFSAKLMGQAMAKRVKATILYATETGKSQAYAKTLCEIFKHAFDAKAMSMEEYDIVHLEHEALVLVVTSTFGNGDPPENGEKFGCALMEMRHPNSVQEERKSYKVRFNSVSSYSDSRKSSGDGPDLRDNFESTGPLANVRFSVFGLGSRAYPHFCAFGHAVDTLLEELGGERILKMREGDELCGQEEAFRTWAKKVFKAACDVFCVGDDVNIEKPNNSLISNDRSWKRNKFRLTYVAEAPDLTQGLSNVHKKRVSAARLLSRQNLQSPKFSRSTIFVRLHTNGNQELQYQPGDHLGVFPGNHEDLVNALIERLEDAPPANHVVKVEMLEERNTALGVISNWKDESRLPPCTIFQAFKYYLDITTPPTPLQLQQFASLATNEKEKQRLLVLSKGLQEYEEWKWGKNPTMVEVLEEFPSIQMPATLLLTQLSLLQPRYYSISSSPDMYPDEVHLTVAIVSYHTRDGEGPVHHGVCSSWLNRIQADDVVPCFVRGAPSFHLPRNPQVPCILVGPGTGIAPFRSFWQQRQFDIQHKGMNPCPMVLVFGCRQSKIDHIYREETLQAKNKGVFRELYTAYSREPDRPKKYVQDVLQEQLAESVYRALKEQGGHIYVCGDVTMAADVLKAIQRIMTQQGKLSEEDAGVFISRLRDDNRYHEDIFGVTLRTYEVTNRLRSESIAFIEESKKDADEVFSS

Consider `Cc1cc(N)nc(CCc2cc(CCCN)cc(CCc3cc(C)cc(N)n3)c2)c1`, for which the values for the Ks with Bacillus subtilis [1] and in the assay with Bacillus subtilis [2] were 16 µM and 19 µM, respectively. The inhibition entry in the assay on Bacillus subtilis [3] and with Bacillus subtilis [4] was “Active” throughout.

With `N=C(NO)NCCC[C@H](N)C(=O)O`, the Ks in the assay with Bacillus subtilis [1] came out at 3.2 µM; with Bacillus subtilis [2], 1.9 µM.

As to `Cc1cc(N)nc(CCc2cc(N)cc(CCc3cc(C)cc(N)n3)c2)c1`, the Ks was 0.91 µM with Bacillus subtilis [1] and 1.9 µM in the assay with Bacillus subtilis [2]. For the same compound, the inhibition entry with Bacillus subtilis [3] is “Active”. Besides, the Activity in the assay on Bacillus subtilis [4] is 49.2%. For the same compound, in the assay on Bacillus subtilis [5], the “inhibition (INH)” value is given as 36%.

Consider `Cc1cc(N)nc(CCc2cc(CN)cc(CCc3cc(C)cc(N)n3)c2)c1`, for which the Ks in the assay on Bacillus subtilis [1] is 15 µM; with Bacillus subtilis [2], 47 µM. For the same compound, the inhibition entry in the assay on Bacillus subtilis [3] and in the assay on Bacillus subtilis [4] was “Active” in each case.

As usually defined, the Ki is the equilibrium dissociation constant of an inhibitor or competing ligand from its target. Regarding `Cc1cc(N)nc(CCc2cc(CN)cc(CCc3ccc4cc[nH]c4n3)c2)c1`, the Ks was 10 µM in the assay on Bacillus subtilis [1] and 12 µM in the assay on Bacillus subtilis [2]. For the same compound, the Ki on Nitric oxide synthase 1 worked out at 0.22 µM; in assay [6], 7.1 µM. The inhibition entry with Bacillus subtilis [3] and with Bacillus subtilis [4] was “Active” in each case.

As for `CNc1cc(C)cc(CCc2cc(C#N)cc(CCc3cc(C)cc(N)n3)c2)n1`, the Ks worked out at 12 µM with Bacillus subtilis [1] and 19 µM in the assay on Bacillus subtilis [2]. In addition, the Ki at Nitric oxide synthase 1 was 0.196 µM; on Nitric oxide synthase 3, 11.8 µM; in assay [6], 14.4 µM. Moreover, the inhibition entry in the assay with Bacillus subtilis [3] and with Bacillus subtilis [4] was “Active” throughout.

Consider `N=C(Nc1cccc(OCC(O)c2cccc(NC(=N)c3cccs3)c2)c1)c1cccs1` (stereo not given), for which the inhibition entry in the assay with Bacillus subtilis [3] and in the assay with Bacillus subtilis [4] was “Active” each time.

Turning to `Cc1cc(N)nc(CCc2cc(C#N)cc(NCCc3ccccn3)c2)c1`, the results for the Ki (on Nitric oxide synthase 1; at Nitric oxide synthase 3; in assay [6]) were 1.27 µM, 1.56 µM and 12.8 µM, respectively. Moreover, the inhibition result with Bacillus subtilis [3] and in the assay on Bacillus subtilis [4] was “Active” in each case.
